Assay [1] deals with Candida albicans. Nature of the assay: Antifungal activity against Candida albicans assessed as time period for bacterial regrowth inhibition after 1 hr drug exposure. The assay is classed as functional.
The subject of assay [2] is Nakaseomyces glabratus. Kind of assay: Increase in susceptibility to calcofluor white in Candida glabrata isolate 1 assessed as cell wall damage at 16 times MIC after 1 hr relative to control. The format is functional, organism-based. The essentials:
(§1)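 Cells recovered 8 h after a 1-h drug exposure were grown to exponential phase in YPD with 1% glucose and adjusted to OD599 0.1. Undiluted and 10-fold serially diluted cultures were spotted onto YPD plates containing calcofluor white, then incubated at 30°C for 72 h. Growth compared with no-drug control cells; triplicate.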

Assay [3] relates to Nakaseomyces glabratus. Kind of assay: Antifungal activity against Candida glabrata by NCCLS M27A broth microdilution method. The assay is classed as functional. A general note: Broth dilution looks for growth in wells or tubes with falling amounts of substance.
Assay [4] deals with Candida albicans. Kind of assay: Fungicidal activity against Candida albicans isolate 1 assessed as log reduction in bacterial count at 16 times MIC after drug exposure for 1 hr followed by washout measured after 48 hrs in the absence of drug by PAFE study. The format is functional. The gist of the method:
(§2)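 Starting inoculum ~1 x 10^5 to 5 x 10^5 CFU/ml in MOPS-buffered RPMI 1640 (pH 7.0) with drug at multiples of the CLSI M27-A3 MIC. After 1 h at 35°C, cells washed and centrifuged three times at 1,400 x g for 10 min, then resuspended in warm drug-free RPMI. Shaken at 35°C and plated on SDA at 0–48 h; CFU counted after 48 h. Run twice per isolate; means.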

The subject of assay [5] is Pichia kudriavzevii. Nature of the assay: Antifungal activity against Candida krusei by NCCLS M27A broth microdilution method. The format is functional.
Assay [6] concerns Pichia kudriavzevii. Nature of the assay: Fungicidal activity against Candida krusei isolate 1 assessed as log reduction in bacterial count at 16 times MIC after 48 hrs by time-kill analysis. The format is functional. As to conditions: isolate 1, 48 h. The essentials:
(§3)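 Isolates subcultured twice on SDA, suspended to 0.5 McFarland, giving ~1 x 10^5 to 5 x 10^5 CFU/ml in MOPS-buffered RPMI 1640 (pH 7.0) with or without drug at multiples of MIC (MIC by CLSI M27-A3). Tubes shaken at 35°C with continuous drug. Sampled at 0–48 h, diluted 10-fold and plated on SDA; CFU counted after 48 h at 35°C. Run twice per isolate; means.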

The test system of assay [7] is Nakaseomyces glabratus. Kind of assay: Fungicidal activity against Candida glabrata isolate 3 assessed as log reduction in bacterial count at 16 times MIC after 48 hrs by time-kill analysis. The format is functional. As to conditions: isolate 3, 48 h. The gist of the method:
as §3

In assay [8] the test system is Candida albicans. Nature of the assay: Antifungal activity against Candida albicans isolate 1 assessed as time period for bacterial growth inhibition at 16 times MIC after 1 hr drug exposure. The assay is classed as functional. The essentials:
(§4)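 Inoculum of about 1 x 10^5 to 5 x 10^5 CFU/ml in MOPS-buffered RPMI (pH 7.0), shaken at 35°C and exposed to drug for 1 h. Cells then washed and centrifuged three times and resuspended in drug-free warm RPMI. Samples plated on SDA at 0, 2, 4, 8, 12, 24 and 48 h, with CFU counted after 48 h at 35°C. Run twice per isolate; values are means.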

For assay [9], the system named is Nakaseomyces glabratus. Kind of assay: Increase in susceptibility to SDS in Candida glabrata isolate 1 assessed as cell wall damage at MIC after 1 hr relative to control. The assay is classed as functional, organism-based. The essentials: (§5)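 Cells recovered 8 h after a 1-h drug exposure were grown in YPD with 1% glucose to exponential phase and adjusted to OD599 0.1. Undiluted culture and 10-fold serial dilutions were spotted onto YPD plates containing SDS (0.01 to 0.04%), then incubated 72 h at 30°C. Growth compared with unexposed control cells; triplicate.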

The subject of assay [10] is Candida parapsilosis. Kind of assay: Antifungal activity against Candida parapsilosis isolate A by CLSI M27-A3 broth microdilution method. The format is functional. The settings on record: Lodderomyces parapsilosis. The essentials:
(§6)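 CLSI M27-A3 broth microdilution in RPMI 1640 buffered to pH 7.0 with MOPS. Starting inoculum 0.5 x 10^3 to 2.5 x 10^3 cells/ml, incubated at 35°C. MIC read as the lowest concentration giving >50% growth reduction versus control. Each isolate tested on at least three occasions.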

For assay [11], the system named is Candida parapsilosis. Nature of the assay: Increase in susceptibility to calcofluor white in Candida parapsilosis isolate 1 assessed as cell wall damage at 16 times MIC after 1 hr relative to control. The format is functional, organism-based. The essentials:
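Candida given a 1-h anidulafungin pulse in MOPS-buffered RPMI 1640 (pH 7.0) at 35°C, washed three times by centrifugation, and regrown drug-free. Cells collected 8 h later, grown in YPD with 1% glucose to exponential phase, and set to OD599 0.1. Undiluted culture and 10-fold dilutions (4 µl) spotted on YPD plates with calcofluor white, then 30°C for 72 h. Triplicate; compared with no-drug cells.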

Assay [12] concerns Candida parapsilosis. Kind of assay: Fungicidal activity against Candida parapsilosis isolate 1 assessed as log reduction in bacterial count at MIC after drug exposure for 1 hr followed by washout measured after 48 hrs in the absence of drug by PAFE study. The assay is classed as functional. The settings on record: Lodderomyces parapsilosis. The essentials: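 Inoculum about 1 x 10^5 to 5 x 10^5 CFU/ml in RPMI 1640 (MOPS, pH 7.0) with drug, shaken at 35°C for 1 h. Cells were then washed and centrifuged at 1,400 x g for 10 min (3 cycles) and resuspended in warm drug-free RPMI. Samples plated on SDA at 0, 2, 4, 8, 12, 24 and 48 h; CFU counted after 48 h at 35°C. Run twice per isolate; means.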

Assay [13] deals with Nakaseomyces glabratus. Kind of assay: Increase in susceptibility to calcofluor white in Candida glabrata isolate 3 assessed as cell wall damage at MIC after 1 hr relative to control. The format is functional, organism-based. The gist of the method: as §1
For assay [14], the system named is Candida albicans. Nature of the assay: Antifungal activity against Candida albicans isolate 2 by CLSI M27-A3 broth microdilution method. The assay is classed as functional. The gist of the method: as §6
Assay [15] has as its system Nakaseomyces glabratus. Kind of assay: Fungicidal activity against Candida glabrata isolate 3 assessed as log reduction in bacterial count at MIC after 48 hrs by time-kill analysis. The format is functional. As to conditions: isolate 3, 48 h. The essentials: as §3
The subject of assay [16] is Candida albicans. Kind of assay: Fungicidal activity against Candida albicans isolate S assessed as log reduction in bacterial count at 4 times MIC after drug exposure for 1 hr followed by washout measured after 48 hrs in the absence of drug by PAFE study. The format is functional. The essentials:
as §2

The test system of assay [17] is Candida parapsilosis. Kind of assay: Antifungal activity against Candida parapsilosis isolate A assessed as time period for bacterial growth inhibition at 16 times MIC after 1 hr drug exposure. The assay is classed as functional. The essentials:
as §4

The subject of assay [18] is Nakaseomyces glabratus. Nature of the assay: Fungicidal activity against Candida glabrata isolate 2 assessed as log reduction in bacterial count at 16 times MIC after drug exposure for 1 hr followed by washout measured after 48 hrs in the absence of drug by PAFE study. The assay is classed as functional. The gist of the method:
as §2

The subject of assay [19] is Pichia kudriavzevii. Nature of the assay: Antifungal activity against Candida krusei isolate 1 assessed as cell wall damage at 4 times MIC by Transmission electron microscopy. The format is functional, organism-based. The essentials: (§7)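 Cells recovered 8 h after a 1-h drug exposure were grown on SDA for 24 h at 35°C. Colonies fixed at 4°C in 0.1 M cacodylate (pH 7.2) with 2% glutaraldehyde and 2% paraformaldehyde, ethanol-dehydrated and embedded in Lowicryl K4M. Thin sections examined by transmission EM.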

The test system of assay [20] is Candida albicans. Nature of the assay: Antifungal activity against Candida albicans isolate 1 assessed as cell wall damage at 4 times MIC by Transmission electron microscopy. The assay is classed as functional, organism-based. The gist of the method: as §7
Assay [21] concerns Candida albicans. Kind of assay: Increase in susceptibility to SDS in Candida albicans ATCC 90028 assessed as cell wall damage at 4 times MIC after 1 hr relative to control. The format is functional, organism-based. The essentials:
as §5

Assay [22] deals with Candida albicans. Kind of assay: Antifungal activity against Candida albicans isolate S by CLSI M27-A3 broth microdilution method. The format is functional. The essentials: as §6
The subject of assay [23] is Nakaseomyces glabratus. Nature of the assay: Fungicidal activity against Candida glabrata isolate 3 assessed as log reduction in bacterial count at 4 times MIC after 48 hrs by time-kill analysis. The format is functional. The settings on record: isolate 3, 48 h. The gist of the method: as §3
For assay [24], the system named is Candida albicans. Nature of the assay: Increase in susceptibility to calcofluor white in Candida albicans ATCC 90028 assessed as cell wall damage at MIC after 1 hr relative to control. The assay is classed as functional, organism-based. The essentials:
as §1

Values after ≈ are worked out from the molar mass of the structure shown. Active and inactive are the calls of the source. Starred links: 1 amine or outer side, 2 acyl side, 3 side chain; linkers in the order of their positions; H or OH if unused. Positions of bridges follow the written chain, without caps; N, C: chain ends. Non-standard residues stand in square brackets, D forms with d. Residues, ends and D or L forms follow the SMILES beside them. *: point of attachment. pTerphenylCO(4''-OnC5H11) = CCCCCOc1ccc(-c2ccc(-c3ccc(C(=O)*)cc3)cc2)cc1; Orn(4R-OH,5R-OH) = O=C([C@H](C[C@@H](O)[C@@H](O)N[*:3])N[*:1])[*:2]; hTyr(3S-OH,4S-OH) = N[C@H](C(=O)O)[C@H](O)[C@@H](O)c1ccc(O)cc1; Pro(3S-OH,4S-Me) = C[C@H]1CN[C@H](C(=O)O)[C@H]1O; Hyp = O=C(O)[C@@H]1C[C@@H](O)CN1

The MIC90 is the lowest concentration that inhibits either 90% of growth or 90% of the strains tested, depending on the study. A lower MIC90 goes with higher susceptibility. For orientation: MIC means the smallest concentration in the dilution series that meets the test's criterion for growth inhibition. High values mean weaker potency, low ones greater potency.

On to `CCCCCOc1ccc(-c2ccc(-c3ccc(C(=O)N[C@H]4C[C@@H](O)[C@@H](O)NC(=O)[C@@H]5[C@@H](O)[C@@H](C)CN5C(=O)[C@H]([C@@H](C)O)NC(=O)[C@H]([C@H](O)[C@@H](O)c5ccc(O)cc5)NC(=O)[C@@H]5C[C@@H](O)CN5C(=O)[C@H]([C@@H](C)O)NC4=O)cc3)cc2)cc1` [ANIDULAFUNGIN] ({pTerphenylCO(4''-OnC5H11)}-[Orn(4R-OH,5R-OH)]T[Hyp][hTyr(3S-OH,4S-OH)]T[Pro(3S-OH,4S-Me)]; lactam 1-C), for which the Time result in the assay with Candida albicans [1] is “>=12 hr”; in the assay on Candida albicans [8], 8 h; in the assay on Candida parapsilosis [17], 8 h. Besides, the outcome with Nakaseomyces glabratus [2], in the assay on Nakaseomyces glabratus [9], in the assay on Candida parapsilosis [11], with Nakaseomyces glabratus [13], in the assay with Pichia kudriavzevii [19] and with Candida albicans [20] was Active. Moreover, the result in the assay on Candida albicans [21] and with Candida albicans [24] was Active. The MIC90 against Nakaseomyces glabratus [3] and against Pichia kudriavzevii [5] was 0.06 µg/mL (≈ 0.0526 µM) each time. Moreover, the log reduction amounted to 2.64 in the assay on Candida albicans [4]; 3 log CFU/ml with Pichia kudriavzevii [6]; 3.89 log CFU/ml in the assay with Nakaseomyces glabratus [7]; 0.81 in the assay with Candida parapsilosis [12]; 1 log CFU/ml in the assay on Nakaseomyces glabratus [15]; 2.09 log CFU/ml in the assay on Candida albicans [16]. For the same molecule, the log reduction in the assay on Nakaseomyces glabratus [18] is 2.92; with Nakaseomyces glabratus [23] it was 2.76 log CFU/ml. In addition, the MIC was 2 µg/mL (≈ 1.75 µM) against Candida parapsilosis [10], 0.03 µg/mL (≈ 0.0263 µM) against Candida albicans [14] and 0.008 µg/mL (≈ 0.00702 µM) in the assay on Candida albicans [22].

The values are drawn from ChEMBL document CHEMBL1671655, “Anidulafungin is fungicidal and exerts a variety of postantifungal effects against Candida albicans, C. glabrata, C. parapsilosis, and C. krusei isolates” (2009).
